ChEMBL document CHEMBL1134233, “Synthesis of phenylglycine derivatives as potent and selective antagonists of group III metabotropic glutamate receptors” (2001)

Legend:
[1] = Antagonist activity at Group III Metabotropic glutamate receptor in rat spinal cord; type: functional
In short: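 Neonatal rat spinal cord preparation. Concentration–response curves to the group III agonist (S)-AP4 were constructed with and without the antagonist, and an apparent KD was derived from the curve shift.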

[2] = Antagonist activity at Group I Metabotropic glutamate receptor in rat spinal cord; type: functional
[3] = Antagonist activity at Group II Metabotropic glutamate receptor in rat spinal cord; type: functional
In short: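 Neonatal rat spinal cord preparation. Concentration–response curves to (1S,3S)-ACPD or (2R,4R)-APDC were built with and without antagonist to give an apparent K_D. For weak antagonists, a single antagonist concentration was tested against a single agonist-induced response in triplicate and reported as % antagonism.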

[4] = Antagonist activity at Group I Metabotropic glutamate receptor in rat spinal cord; Not effective at 1 mM; type: functional
[5] = Antagonist activity at Group III Metabotropic glutamate receptor in rat spinal cord in the presence of (S)AP4 at 100 uM as agonist challenge; type: functional
In short: (§1)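 Neonatal rat spinal cord, one-point assay run in triplicate. A single antagonist concentration was tested against a single agonist-evoked response, expressed as percent antagonism. The agonist was (2R,4R)-APDC for group II and (S)-AP4 for group III.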

[6] = Antagonist activity at Group III Metabotropic glutamate receptor in rat spinal cord; Not effective at 1 mM; type: functional
[7] = Antagonist activity at Group III Metabotropic glutamate receptor in rat spinal cord; Not effective at 50 uM; type: functional
[8] = Antagonist activity at Group II Metabotropic glutamate receptor in rat spinal cord in the presence of (2R,4R)APDC at 1 uM as agonist challenge; type: functional; in short: as §1
[9] = Antagonist activity at Group I Metabotropic glutamate receptor in rat spinal cord in the presence of (1S,3R)APCD at 1 mM as agonist challenge

Compound	KDs [1]	KDs [3]	also measured
CC(N)(C(=O)O)c1ccc(C(=O)O)cc1 (centres undefined)	227 µM	479 µM	KDs [2]: 144 µM
CC(N)(C(=O)O)c1ccc(P(=O)(O)O)cc1 (centres undefined)	9.2 µM	113 µM	KDs [4]: No effect
CCOP(=O)(O)c1ccc(C(C)(N)C(=O)O)cc1OC (centres undefined)			KDs [5]: 13 µM
CC(N)(C(=O)O)c1cccc(CP(=O)(O)O)c1 (centres undefined)			KDs [6]: No effect
COc1cc(C(N)(C(=O)O)C2CC2)ccc1P(=O)(O)O (centres undefined)			KDs [7]: No effect
COc1cc(C(C)(N)C(=O)O)ccc1P(=O)(O)O (centres undefined)			KDs [5]: 4.8 µM; KDs [8]: 51 µM
Cc1cc(P(=O)(O)O)ccc1C(C)(N)C(=O)O (centres undefined)	180 µM		
NC(C(=O)O)(c1ccc(P(=O)(O)O)cc1)C1CC1 (centres undefined)	1.7 µM	53 µM	Inhibition [9]: 70%
Cc1cc(C(C)(N)C(=O)O)ccc1P(=O)(O)O (centres undefined)	5.5 µM		
CC(N)(C(=O)O)c1ccc(P(=O)(O)O)c(Cl)c1 (centres undefined)	6.8 µM	726 µM	KDs [4]: No effect
